Assay results of several laboratories.
Compare with care: the assays were run in different laboratories.
Target: Tyrosine-protein kinase CSK (CSK, Homo sapiens, UniProt P41240)

| Compound | observed | technique | tested at | remaining binding |
| --- | --- | --- | --- | --- |
| O=C(Nc1cnc(Oc2ccc(F)cc2)nc1)N1CCc2ncccc2[C@@H]1c1ccc(F)cc1 | cell-free assay | competition with immobilised ligand | 1 µM | 100% |
| FC(F)(F)Oc1cccc(-c2cnc3ccc(-c4ccncc4)nn23)c1 | cell-free assay | competition with immobilised ligand | 5 µM | 86% |
| c1cncc(-c2cccc(Nc3nccc(NC4CCCCC4)n3)c2)c1 | binding | competition with immobilised ligand | 10 µM | 88% |
| O=C(NCCCN1CCOCC1)c1ccc(Nc2nccc(-c3cc4ccccc4s3)n2)cc1 | binding | competition with immobilised ligand | 1 µM | 90% |
| O=C(NCCCC1CCCCC1)c1ccc(CNC(=O)c2cnn(-c3ccccc3)c2C(F)(F)F)cc1 | cell-free assay | competition with immobilised ligand | 0.1 µM | 100% |
| O=C(NCC1CCOCC1)c1n[nH]cc1NC(=O)c1c(F)cccc1F | binding | competition with immobilised ligand | 1 µM | 98% |
| F[C@@H]1CCN(c2nccc(-c3cnn4ncccc34)n2)C1 | binding | – | 1 µM | 100% |
| CC(C)CC(=O)N1CCc2nc(-c3ccc(Br)cc3)nc(N(C)Cc3ccccc3)c2C1 | cell-free assay | competition with immobilised ligand | 0.1 µM | 100% |
| O=C(c1ccc(Nc2ncc(Cl)c(-c3ccc(Cl)s3)n2)cc1)N1CCC(N2CCCC2)CC1 | binding | competition with immobilised ligand | 1 µM | 75% |
| COc1cnc(Nc2cccc(S(N)(=O)=O)c2)nc1N1CCN(c2ccccc2)C(=O)C1 | binding | competition with immobilised ligand | 1 µM | 100% |
| O=C(c1ccc(Nc2nccc(-c3cc4ccccc4s3)n2)cc1)N1CCC(N2CCCC2)CC1 | binding | competition with immobilised ligand | 1 µM | 100% |
| CC1CCCN1c1nccc(-c2cnn3ncccc23)n1 (stereo not drawn) | binding | – | 1 µM | 100% |
| Cc1ccc(-n2nc(C(C)(C)C)cc2NC(=O)Nc2ccc(-n3c(N)c(C(N)=O)c4nc5ccc(NCCCN)cc5nc43)cc2)cc1 | cell-free assay | competition with immobilised ligand | 1 µM | 0.65% |
| N[C@H]1CCN(c2nccc(-c3cnn4ncccc34)n2)C1 | binding | – | 1 µM | 100% |
| N#Cc1ccc(Nc2ccc3[nH]c(=O)[nH]c3c2)c(Cl)c1 | cell-free assay | competition with immobilised ligand | 1 µM | 89% |
| Cc1cnn2ncc(-c3ccnc(N(C)C)n3)c2c1 | binding | – | 1 µM | 99% |
| CS(=O)(=O)c1cc(C2(NC(=O)c3cncc4c3cnn4-c3ccc(F)cc3)CC2)ccn1 | cell-free assay | competition with immobilised ligand | 1 µM | 95% |
| CN(C)c1nccc(-c2cnn3ncccc23)n1 | binding | – | 1 µM | 68% |
| CN1CCN(c2cnc3c(C4CCN(C(=O)c5ccc(OC(F)(F)F)cc5N)CC4)ncnc3c2)CC1 | cell-free assay | competition with immobilised ligand | 1 µM | 100% |
| C[C@@H]1CCN(c2nccc(-c3cnn4ncccc34)n2)C1 | binding | – | 1 µM | 89% |
| COc1ncc2cc3ccccc3nc2c1C#N | cell-free assay | competition with immobilised ligand | 5 µM | 100% |
